Converted amounts (≈) assume the structure as drawn.
Columns and labels:
[1] = tested on: Mycobacterium tuberculosis; experiment: Antitubercular activity against dormant stage of Mycobacterium tuberculosis H37Ra ATCC 25177 infected in human THP1 cells after 12 days by nitrate reductase assay; type: functional; conditions: H37Ra ATCC 25177, 288 h
Summary of the method: (§1)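 Ex vivo test of H37Ra in THP-1 cells by nitrate reductase assay, absorbance read at 540 nm. Active stage incubated 8 days and dormant stage 12 days. H37Ra (ATCC 25177) grown in M. pheli medium to OD 1.0 and subcultured once from -70°C stock.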

[2] = tested on: Mycobacterium tuberculosis; experiment: Antitubercular activity against active stage of Mycobacterium tuberculosis H37Ra ATCC 25177 infected in human THP1 cells after 8 days by nitrate reductase assay; type: functional; conditions: H37Ra ATCC 25177, 192 h; summary of the method: as §1
[3] = tested on: Mycobacterium tuberculosis; experiment: Antitubercular activity against dormant stage of Mycobacterium tuberculosis H37Ra ATCC 25177 after 12 days by XTT reduction menadione assay; type: functional; conditions: H37Ra ATCC 25177, 288 h
Summary of the method: (§2)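 M. tuberculosis H37Ra (ATCC 25177), grown to log phase (OD 1.0) in M. pheli medium from -70°C stock, subcultured once before inoculation. Incubation 8 days (active) or 12 days (dormant). XRMA read-out as absorbance at 470 nm.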

[4] = tested on: Mycobacterium tuberculosis; experiment: Antitubercular activity against active stage of Mycobacterium tuberculosis H37Ra ATCC 25177 after 8 days by XTT reduction menadione assay; type: functional; conditions: H37Ra ATCC 25177, 192 h; summary of the method: as §2
[5] = Cytotoxicity against human THP1 cells assessed as growth inhibition by MTT assay; type: cell-based; conditions: THP-1 cells
Summary of the method: (§3)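 MTT assay in duplicate on THP-1 leukaemia, A549 lung adenocarcinoma, PANC-1 pancreatic adenocarcinoma and HeLa cervical carcinoma cells, all obtained from ECCC.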

[6] = Selectivity index, ratio of GI50 for human A549 cells to MIC for dormant stage of Mycobacterium tuberculosis H37Ra ATCC 25177; type: toxicity; conditions: read-out: Selectivity Index
Summary of the method: (§4)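 Selectivity index is the cytotoxic GI50 against the named human cell line divided by the antimycobacterial value. Activity counted as specific when SI >10.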

[7] = Selectivity index, ratio of GI50 for human PANC1 cells to MIC for dormant stage of Mycobacterium tuberculosis H37Ra ATCC 25177; type: toxicity; conditions: PANC-1 cells, read-out: Selectivity Index; summary of the method: as §4
[8] = Selectivity index, ratio of GI50 for human HeLa cells to MIC for dormant stage of Mycobacterium tuberculosis H37Ra ATCC 25177; type: toxicity, cell-based; conditions: read-out: Selectivity Index; summary of the method: as §4
[9] = Selectivity index, ratio of GI50 for human A549 cells to MIC for active stage of Mycobacterium tuberculosis H37Ra ATCC 25177 infected in human THP1 cells; type: toxicity, cell-based; conditions: read-out: Selectivity Index; summary of the method: as §4
[10] = Selectivity index, ratio of GI50 for human A549 cells to MIC for active stage of Mycobacterium tuberculosis H37Ra ATCC 25177; type: toxicity; conditions: read-out: Selectivity Index; summary of the method: as §4
[11] = Selectivity index, ratio of GI50 for human PANC1 cells to MIC for active stage of Mycobacterium tuberculosis H37Ra ATCC 25177 infected in human THP1 cells; type: toxicity, cell-based; conditions: PANC-1 cells, read-out: Selectivity Index; summary of the method: as §4
[12] = Selectivity index, ratio of GI50 for human PANC1 cells to MIC for active stage of Mycobacterium tuberculosis H37Ra ATCC 25177; type: toxicity; conditions: PANC-1 cells, read-out: Selectivity Index; summary of the method: as §4
[13] = Selectivity index, ratio of GI50 for human HeLa cells to MIC for active stage of Mycobacterium tuberculosis H37Ra ATCC 25177 infected in human THP1 cells; type: toxicity, cell-based; conditions: read-out: Selectivity Index; summary of the method: as §4
[14] = Selectivity index, ratio of GI50 for human HeLa cells to MIC for active stage of Mycobacterium tuberculosis H37Ra ATCC 25177; type: toxicity, cell-based; conditions: read-out: Selectivity Index; summary of the method: as §4
[15] = Cytotoxicity against human A549 cells assessed as growth inhibition by MTT assay; type: cell-based; summary of the method: as §3
[16] = Cytotoxicity against human PANC1 cells assessed as growth inhibition by MTT assay; type: cell-based; conditions: PANC-1 cells; summary of the method: as §3
[17] = Cytotoxicity against human HeLa cells assessed as growth inhibition by MTT assay; type: cell-based; summary of the method: as §3
[18] = Selectivity index, ratio of GI50 for human A549 cells to MIC for dormant stage of Mycobacterium tuberculosis H37Ra ATCC 25177 infected in human THP1 cells; type: toxicity, cell-based; conditions: read-out: Selectivity Index; summary of the method: as §4
[19] = Selectivity index, ratio of GI50 for human PANC1 cells to MIC for dormant stage of Mycobacterium tuberculosis H37Ra ATCC 25177 infected in human THP1 cells; type: toxicity, cell-based; conditions: PANC-1 cells, read-out: Selectivity Index; summary of the method: as §4
[20] = Selectivity index, ratio of GI50 for human HeLa cells to MIC for dormant stage of Mycobacterium tuberculosis H37Ra ATCC 25177 infected in human THP1 cells; type: toxicity, cell-based; conditions: read-out: Selectivity Index; summary of the method: as §4

Structure (SMILES) | MIC [1] | MIC [2] | MIC [3] | MIC [4] | GI50 [5] | selectivity ratio [6] | selectivity ratio [7] | selectivity ratio [8] | selectivity ratio [9] | selectivity ratio [10] | selectivity ratio [11] | selectivity ratio [12] | selectivity ratio [13] | selectivity ratio [14] | GI50 [15] | GI50 [16] | GI50 [17] | selectivity ratio [18] | selectivity ratio [19] | selectivity ratio [20]
CO[C@H]1/C=C/O[C@@]2(C)Oc3c(C)c(O)c4c(O)c(c(/C=N/N5CCN(C)CC5)c(O)c4c3C2=O)NC(=O)/C(C)=C\C=C\[C@H](C)[C@H](O)[C@@H](C)[C@@H](O)[C@@H](C)[C@H](OC(C)=O)[C@@H]1C [RIFAMPIN] | 0.75 µg/mL (≈ 0.911 µM) | 0.51 µg/mL (≈ 0.62 µM) | 0.48 µg/mL (≈ 0.583 µM) | 0.41 µg/mL (≈ 0.498 µM) | 0.14 µg/mL (≈ 0.17 µM) | 208 | 208 | 208 | 196 | 244 | 196 | 244 | 196 | 244 | – | – | – | – | – | –
CCCCCn1c(SCCCn2cnc3sc4c(c3c2=O)CCCC4)nc(-c2cc(OC)c(OC)c(OC)c2)c(C#N)c1=O | > 30 µg/mL | > 30 µg/mL | > 30 µg/mL | > 30 µg/mL | > 100 µg/mL | > 3 | > 3 | 2 | > 3 | > 3 | > 3 | > 3 | 2 | 2 | > 100 µg/mL | > 100 µg/mL | 73 µg/mL (≈ 115 µM) | > 3 | > 3 | 2
C#CCn1c(SCCCn2cnc3sc4c(c3c2=O)CCCC4)nc(-c2cc(OC)c(OC)c(OC)c2)c(C#N)c1=O | > 30 µg/mL | > 30 µg/mL | > 30 µg/mL | > 30 µg/mL | > 100 µg/mL | > 3 | > 3 | 2 | > 3 | > 3 | > 3 | > 3 | 2 | 2 | > 100 µg/mL | > 100 µg/mL | 66.3 µg/mL (≈ 110 µM) | > 3 | > 3 | –
COc1cc(-c2nc(SCCCn3cnc4sc5c(c4c3=O)CCCC5)[nH]c(=O)c2C#N)cc(OC)c1OC | 26.1 µg/mL (≈ 46.1 µM) | 28.8 µg/mL (≈ 50.9 µM) | 23.4 µg/mL (≈ 41.4 µM) | 25.4 µg/mL (≈ 44.9 µM) | 97.6 µg/mL (≈ 173 µM) | 4 | 2 | 2 | 3 | 4 | 2 | 2 | 2 | 2 | 91.4 µg/mL (≈ 162 µM) | 52.8 µg/mL (≈ 93.3 µM) | 55.7 µg/mL (≈ 98.5 µM) | 3 | 2 | 2
CCCCCCc1cc2c(=O)n(CCCSc3nc(-c4cc(OC)c(OC)c(OC)c4)c(C#N)c(=O)[nH]3)cnc2s1 | 7.1 µg/mL (≈ 11.9 µM) | > 30 µg/mL | 8.7 µg/mL (≈ 14.6 µM) | > 30 µg/mL | 54.3 µg/mL (≈ 91.1 µM) | 10 | 3 | 8 | < 3 | 3 | 1 | 1 | 2 | 2 | 90.2 µg/mL (≈ 151 µM) | 28.1 µg/mL (≈ 47.2 µM) | 67 µg/mL (≈ 112 µM) | 13 | 4 | 9
CC(=O)O[C@H]1C(=O)[C@@]2(C)[C@H]([C@H](OC(=O)c3ccccc3)[C@]3(O)C[C@H](OC(=O)[C@H](O)[C@@H](NC(=O)c4ccccc4)c4ccccc4)C(C)=C1C3(C)C)[C@]1(OC(C)=O)CO[C@@H]1C[C@@H]2O [PACLITAXEL] | – | – | – | – | – | – | – | – | – | – | – | – | – | – | – | 0.128 µg/mL (≈ 0.15 µM) | – | – | – | –
COc1cc(-c2nc(SCCCn3cnc4sc5c(c4c3=O)CCCC5)n(S(=O)(=O)c3ccc(C)cc3)c(=O)c2C#N)cc(OC)c1OC | > 30 µg/mL | > 30 µg/mL | > 30 µg/mL | > 30 µg/mL | > 100 µg/mL | > 3 | > 3 | 2 | > 3 | > 3 | > 3 | > 3 | 2 | 2 | > 100 µg/mL | > 100 µg/mL | 64.2 µg/mL (≈ 89.2 µM) | > 3 | > 3 | < 2
CCCCCCCc1cc2c(=O)n(CCSc3nc(-c4cc(OC)c(OC)c(OC)c4)c(C#N)c(=O)[nH]3)cnc2s1 | 13.6 µg/mL (≈ 22.8 µM) | 11.1 µg/mL (≈ 18.6 µM) | 17.1 µg/mL (≈ 28.7 µM) | 11.1 µg/mL (≈ 18.6 µM) | 88.1 µg/mL (≈ 148 µM) | 5 | 4 | 4 | 7 | 7 | 6 | 7 | 7 | 7 | 79.7 µg/mL (≈ 134 µM) | 72.6 µg/mL (≈ 122 µM) | 75.4 µg/mL (≈ 127 µM) | 6 | 5 | 6
COc1cc(-c2nc(SCCCn3cnc4sc5c(c4c3=O)CCCC5)n(Cc3ccccc3)c(=O)c2C#N)cc(OC)c1OC | > 30 µg/mL | > 30 µg/mL | > 30 µg/mL | > 30 µg/mL | > 100 µg/mL | > 3 | 2 | 2 | > 3 | > 3 | 2 | 2 | 2 | 2 | > 100 µg/mL | 51.9 µg/mL (≈ 79.1 µM) | 72.1 µg/mL (≈ 110 µM) | > 3 | 2 | 2
